The values below come from ChEMBL document CHEMBL1140724, “Identification of human intestinal carboxylesterase as the primary enzyme for activation of a doxazolidine carbamate prodrug” (J Med Chem, 2008).

Experiment [1] has as its system MCF7. As to the kind of experiment: Growth inhibition of doxorubicin-sensitive human MCF7 cells after 24 hrs in presence of human carboxylesterase 1. The conditions noted are these: MCF7, 24 h. The class given is functional, cell-based. A digest of the protocol: (§1)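 MCF-7 or MCF-7/Adr cells in RPMI 1640 with 10% fetal calf serum were seeded and left overnight to adhere. Medium was then replaced with complete medium holding prodrug in DMSO (1% final), alone or with additive: recombinant hiCE 250 ng/mL, hCE1 2.5 µg/mL, pig liver esterase 30 µg/mL, or N-Hep G2 lysate 83.5 µg protein/mL. Exposure was 24 h, then fresh medium.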

For experiment [2], the system named is MCF7. As to the kind of experiment: Growth inhibition of doxorubicin-sensitive human MCF7 cells after 24 hrs in presence of human carboxylesterase 1 relative to pentyl PABC-Doxorubicin. The class given is functional.
Experiment [3] can be described thus: Growth inhibition of […] human MCF7/Adr cells after 24 hrs in presence of human carboxylesterase 1 relative to pentyl PABC-Doxorubicin. The class given is functional, NCI/ADR-RES.
The test system of experiment [4] is MCF7. Put plainly: (§2) Growth inhibition of doxorubicin-sensitive human MCF7 cells after 24 hrs. The class given is functional, cell-based. The conditions noted are these: MCF7, 24 h. A digest of the protocol: as §1
Experiment [5] can be described thus: Growth inhibition of doxorubicin-resistant human MCF7/Adr cells after 24 hrs. The class given is functional, cell-based. To be noted: NCI/ADR-RES. The essentials: as §1
The nature of experiment [6]: Growth inhibition of human MCF7/Adr cells after 24 hrs in presence of human carboxylesterase 1. The conditions noted are these: NCI/ADR-RES.
Experiment [7] in a line: Growth inhibition of human U373MG cells containing U373IRES plasmid after 1 hr. The class given is functional, cell-based, U-373MG ATCC. The conditions noted are these: U373 MG. A digest of the protocol: (§3)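 U373MG glioblastoma cells (vector U373IRES, hCE1-overexpressing UhCE1, or hiCE-overexpressing UhiCE) were cultured in DMEM with 10% fetal calf serum and no antibiotics. They were exposed to graded prodrug for 1 h. Growth inhibition was measured as IC50, with points as mean ± standard deviation of six measurements.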

Experiment [8] can be described thus: Growth inhibition of human U373MG cells containing UhCE1 expressing plasmid after 1 hr. The class given is functional, cell-based, U-373MG ATCC. The conditions noted are these: U373 MG. The essentials:
as §3

Experiment [9] in a line: Growth inhibition of human U373MG cells containing UhiCE expressing plasmid after 1 hr. The class given is functional, cell-based, U-373MG ATCC. To be noted: U373 MG. The essentials: as §3
Experiment [10] has as its system MCF7. As to the kind of experiment: Growth inhibition of doxorubicin-sensitive human MCF7 cells after 24 hrs in presence of pig liver esterase. The class given is functional, cell-based. To be noted: MCF7, 24 h. The essentials:
as §1

The test system of experiment [11] is MCF7. As to the kind of experiment: Growth inhibition of doxorubicin-sensitive human MCF7 cells after 24 hrs in presence of human intestinal carboxylesterase. The class given is functional, cell-based. The conditions noted are these: MCF7, 24 h. The essentials:
as §1

Experiment [12] has as its system MCF7. Put plainly: Growth inhibition of doxorubicin-sensitive human MCF7 cells after 24 hrs in presence of N-Hep G2 lysate. The class given is functional, cell-based. To be noted: MCF7, 24 h. A digest of the protocol: as §1
Experiment [13] is described as follows: Growth inhibition of […] human MCF7/Adr cells after 24 hrs in presence of human intestinal carboxylesterase. The class given is functional, cell-based. The conditions noted are these: NCI/ADR-RES. The essentials:
as §1

The nature of experiment [14]: Growth inhibition of […] human MCF7/Adr cells after 24 hrs in presence of N-Hep G2 lysate. The class given is functional, cell-based. To be noted: NCI/ADR-RES. A digest of the protocol:
as §1

The test system of experiment [15] is MCF7. As to the kind of experiment: Growth inhibition of doxorubicin-sensitive human MCF7 cells after 24 hrs in presence of human intestinal carboxylesterase relative to pentyl PABC-Doxorubicin. The class given is functional.
The test system of experiment [16] is MCF7. Put plainly: Growth inhibition of doxorubicin-sensitive human MCF7 cells after 24 hrs in presence of N-Hep G2 lysate relative to pentyl PABC-Doxorubicin. The class given is functional.
Experiment [17] in a line: Growth inhibition of […] human MCF7/Adr cells after 24 hrs in presence of human intestinal carboxylesterase relative to pentyl PABC-Doxorubicin. The class given is functional, NCI/ADR-RES.
Experiment [18] can be described thus: Growth inhibition of […] human MCF7/Adr cells after 24 hrs in presence of N-Hep G2 lysate relative to pentyl PABC-Doxorubicin. The class given is functional, NCI/ADR-RES.
Experiment [19] in a line: Growth inhibition of human U373IRES cells after 1 hr. The class given is functional, U-373MG ATCC. A digest of the protocol:
as §3

Experiment [20] has as its system MCF7. Put plainly: Growth inhibition of human MCF7 cells. The class given is functional, cell-based.
A short description of experiment [21]: Growth inhibition of human MCF7/Adr cells. The class given is functional, cell-based. To be noted: NCI/ADR-RES.
Another experiment has as its system SK-HEP1. As to the kind of experiment: Growth inhibition of human SK-HEP-1 cells. The class given is functional, cell-based.
The test system of the next experiment is HepG2. As to the kind of experiment: Growth inhibition of human HepG2 cells. The class given is functional, cell-based.
Experiment [22] in a line: Growth inhibition of human N-HepG2 cells. The class given is functional, cell-based.
A short description of experiment [23]: Growth inhibition of rat H9c2(2-1) cells. The class given is functional.
For a further experiment, the species on record is Sus scrofa. As to the kind of experiment: Hydrolysing activity of pig liver esterase assessed as doxorubicin production.
The species named for the next experiment is Homo sapiens. As to the kind of experiment: Hydrolysing activity of human recombinant intestinal carboxylesterase. A digest of the protocol:
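Recombinant baculovirus-expressed hiCE (26 µg/mL) was incubated with 50 µM prodrug in 5% DMSO with FBS/RPMI/PBS pH 7.4. Timed aliquots were quenched in equal-volume ethanol, held at -20 °C overnight and centrifuged. 1 unit = 1 µM Dox per hour; specific activity is per mg protein.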

The test system of experiment [24] is MCF7. The description is as §2. The class given is functional. The essentials: as §1
The subject of experiment [25] is MCF7. Put plainly: Growth inhibition of doxorubicin-sensitive human MCF7 cells after 24 hrs in presence of pig liver esterase relative to pentyl PABC-Doxorubicin. The class given is functional.
Experiment [26] in a line: Growth inhibition of doxorubicin-resistant human MCF7/Adr cells after 24 hrs in presence of human intestinal carboxylesterase. The class given is functional, NCI/ADR-RES. The essentials:
as §1

A short description of experiment [27]: Growth inhibition of human U373MG cells containing UhiCE expressing plasmid after 1 hr relative to pentyl PABC-Doxorubicin. The class given is functional, U-373MG ATCC. The essentials: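 UhiCE cells were preincubated 2 h with 10 µM benzil, a membrane-permeable CE inhibitor, before 1 h prodrug exposure. IC50 was compared with prodrug alone, using means of six measurements.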

SMILES strings stand for the structures. A value given as a limit tells only on which side of the number the result lay.

On to `O=S(=O)(Nc1ccc(NS(=O)(=O)c2ccc(Cl)cc2)cc1)c1ccc(Cl)cc1`, for which the IC50 with MCF7 [1] was 1000 nM; in the experiment on MCF7 [4], above 1000 nM; in experiment [5], above 1000 nM; in experiment [6], 794 nM. The Fold change (with MCF7 [2]; in experiment [3]) was above 1 each time.
In the case of `COc1cccc2c1C(=O)c1c(O)c3c(c(O)c1C2=O)C[C@@](O)(C(=O)CO)C[C@@H]3OC1C[C@H](N)[C@H](O)[C@H](C)O1` (single isomer, unassigned) [DOXORUBICIN], the results for the IC50 in experiment [7], in experiment [8] and in experiment [9] were 158 nM, 158 nM and 200 nM, respectively.
On to `CCCCCOC(=O)Nc1ccc(COC(=O)N2CO[C@@H]3[C@H](C)O[C@H](O[C@H]4C[C@](O)(C(=O)CO)Cc5c(O)c6c(c(O)c54)C(=O)c4c(OC)cccc4C6=O)C[C@@H]32)cc1`, for which the half-maximal inhibitory concentration (IC50) was 3.98 nM in the experiment on MCF7 [10]; 15.8 nM in the experiment with MCF7 [11]; 251 nM with MCF7 [12]; 12.6 nM in [13]; 158 nM in [14]; 2510 nM with MCF7 [20]. The IC50 in experiment [21] was 316 nM; in the experiment on SK-HEP1 it was 1000 nM; with HepG2, 50.1 nM; in [22], 20 nM; in [23] it was 631 nM; with MCF7 [4], above 1000 nM. In addition, the IC50 in [5], in [7] and in experiment [8] was above 1000 nM throughout. For the same molecule, the Fold change is listed as above 63 in the experiment with MCF7 [15]; above 4 in the experiment on MCF7 [16]; above 79 in experiment [17]; above 6 in [18]; 1 in [19]; 1 in the experiment on MCF7 [24]. Also, the Fold change in the experiment with MCF7 [25] was above 100; in experiment [26] it was above 79; in experiment [27], above 20. In addition, the values for the Activity in the experiment filed under Sus scrofa and in the experiment listed under Homo sapiens were 47 µM/h and 0.065 µM/h, respectively.

One may read the IC50 as the concentration needed to halve the response being measured.
